How the values were obtained:
[1] = target: Human immunodeficiency virus type 1 integrase (Human immunodeficiency virus 1, UniProt Q7ZJM1); assay: Inhibition of HIV1 integrase after 1 hr by ELISA
How it was run: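 ELISA with annealed oligos (7 nM): a 3′-biotin strand and a 5′-digoxigenin complementary strand. Integrase was diluted in 750 mM NaCl, 10 mM Tris pH 7.6, 10% glycerol, 1 mM β-mercaptoethanol, 0.1 mg/mL BSA. Reaction in 10 mM MgCl₂, 5 mM DTT, 20 mM HEPES pH 7.5, 5% PEG, 15% DMSO, 1 h at 37 °C. Detection by immunosorbent assay on avidin-coated plates.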

[2] = Cytotoxicity gainst human HeLaP4 cells after 3 days by MTT assay; format: cell-based
[3] = tested on: Human immunodeficiency virus 1; assay: Antiviral activity against HIV1 […] in human HeLaP4 cells assessed as beta-galactosidase activity after 72 hrs; format: functional, organism-based; conditions: Human immunodeficiency virus 1, HeLaP4, 72 h
How it was run: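 Virus (HIV-1 pNL4-3) made by transfecting P4 cells with the genomic clone. Infected CEM4fx cells in triplicate grown with increasing drug concentrations for 3 days. Supernatants collected at 72 h were used to infect HeLa-CD4-β-gal (P4) reporter cells for 24 h. Cells were lysed (50 mM 2-mercaptoethanol, 10 mM MgSO4, 25 mM EDTA, 0.125% NP40), incubated with CPRG, and read at 570 nm. Replicates averaged.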

[4] = Therapeutic index, ratio of CC50 for human MT4 cells to EC50 for HIV1 3B; format: cell-based; conditions: read-out: Ratio CC50/EC50
How it was run: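 MT-4 cells were infected with 100–300 CCID₅₀ of HIV-1 IIIB, with the CCID₅₀ titrated on MT-4 cells. Drugs were added as fivefold serial dilutions. Protection from virus-induced cytopathic effect was read by MTT reduction to formazan, giving EC₅₀, and CC₅₀ was determined in parallel.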

[5] = Therapeutic index, ratio of CC50 for human HeLaP4 cells to EC50 for HIV1 […]; format: cell-based; conditions: read-out: Ratio CC50/EC50
MT4 = assay: Cytotoxicity gainst human MT4 cells after 3 days by MTT assay; format: cell-based; conditions: MT4, 72 h
How it was run: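 MT-4 cells in the MT-4/MTT format. CC50 determined in parallel with the antiviral EC50 using the MTT formazan read-out.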

[6] = tested on: Human immunodeficiency virus 1; assay: Antiviral activity against HIV1 3B infected in human MT4 cells assessed as inhibition of virus-induced cytopathic effect by MTT assay; format: functional; conditions: Human immunodeficiency virus 1, 3B
How it was run: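 HIV-1 IIIB stock titred on MT-4 cells to find CCID50. MT-4 cells infected with 100–300 CCID50 in the presence of fivefold serial drug dilutions. Protection from virus-induced cytopathic effect read by MTT reduction to formazan, measured spectrophotometrically. EC50 taken as the concentration giving 50% protection.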

Sequence of Human immunodeficiency virus type 1 integrase (Q7ZJM1 whole entry): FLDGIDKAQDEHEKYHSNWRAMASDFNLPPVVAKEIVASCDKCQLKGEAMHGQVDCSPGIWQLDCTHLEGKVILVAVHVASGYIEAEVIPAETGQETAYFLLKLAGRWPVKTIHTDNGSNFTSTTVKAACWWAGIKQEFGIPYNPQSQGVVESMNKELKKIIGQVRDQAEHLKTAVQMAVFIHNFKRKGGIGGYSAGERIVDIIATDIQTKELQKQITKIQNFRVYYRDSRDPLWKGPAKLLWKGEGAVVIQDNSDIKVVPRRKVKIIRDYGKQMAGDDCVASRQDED

SMILES	IC50 [1] [µM]	other results
Oc1cccc(-c2ccc3c(O)c(O)ccc3c2)c1O	1	CC50 at 72 h [2]: > 100 µM; EC50 [3]: > 100 µM
O=C1C(=O)c2cc(-c3cc(O)c(O)c(O)c3)ccc2C(Oc2c(O)cc(-c3ccc4cc(O)c(O)c(O)c4c3)cc2O)=C1O	0.85	selectivity ratio [4]: 19; selectivity ratio [5]: 74; CC50 at 72 h [2]: 85 µM; EC50 [3]: 1.15 µM
Oc1ccc(-c2ccc3cc(O)c(O)cc3c2)cc1O		selectivity ratio [5]: 5; CC50 at 72 h [2]: 51 µM; EC50 [3]: 9.9 µM
Oc1cc(-c2ccc3cc(O)c(O)c(O)c3c2)cc(O)c1O	0.5	CC50 (MT4): > 1 µM; EC50 [6]: 1 µM
Oc1ccc2cc(-c3ccc(F)cc3)ccc2c1O	8	
Oc1ccc(-c2ccc3c(O)c(O)ccc3c2)cc1O	2.2	CC50 at 72 h [2]: > 100 µM; EC50 [3]: 40 µM

Now from value to compound, other results behind:

IC50 [1] [µM]	SMILES	other results
6	Oc1ccc2cc(-c3ccccc3C(F)(F)F)ccc2c1O	
10	Oc1ccccc1-c1ccc2c(O)c(O)ccc2c1	
4.8	Oc1cccc(-c2ccc3c(O)c(O)ccc3c2)c1	
10	Oc1ccc2cc(-c3ccc(C(F)(F)F)cc3)ccc2c1O	
10	Oc1ccc2cc(-c3cccc(C(F)(F)F)c3)ccc2c1O	
9.6	Oc1ccc2cc(-c3cccc(F)c3)ccc2c1O	
6	Oc1ccc2cc(-c3ccccc3)ccc2c1O	
8.1	Oc1ccc(-c2ccc3c(O)c(O)ccc3c2)cc1	
7.3	Oc1ccc2cc(-c3ccccc3F)ccc2c1O	
